Results as given in ChEMBL document CHEMBL3124880, “4-(3-Chloro-5-(trifluoromethyl)pyridin-2-yl)-N-(4-methoxypyridin-2-yl)piperazine-1-carbothioamide (ML267), a potent inhibitor of bacterial phosphopantetheinyl transferase that attenuates secondary metabolism and thwarts bacterial growth” (J Med Chem, 2014).
Activity calls are given as the source filed them.

Experiments:
Bacillus subtilis [1] = experiment: Antibacterial activity against Bacillus subtilis HM489 assessed as cellular ATP content after 5 hrs by BacTiter-Glo assay; format: functional, organism-based; settings: HM489, 5 h
[2] = Volume of distribution in CD-1 mouse at 3 mg/kg, iv; format: ADME, organism-based; set-up: dose 3 mg/kg, route intravenous; settings: in vivo
In short: (§1)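 Male CD1 mice, 6–8 weeks old, given 3 mg/kg iv as a solution in 5% DMSO/10% Solutol in water. Plasma sampled at eight time points over 24 h, in triplicate; MRT defined as time to eliminate 63.2% of the iv dose.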

[3] = molecular target: T1, L-aminoadipate-semialdehyde dehydrogenase-phosphopantetheinyl transferase (Homo sapiens) (UniProt Q9NRN7); experiment: Inhibition of human PPTase up to 125 uM by gel-based fluorescence assay
T1 sequence (whole entry): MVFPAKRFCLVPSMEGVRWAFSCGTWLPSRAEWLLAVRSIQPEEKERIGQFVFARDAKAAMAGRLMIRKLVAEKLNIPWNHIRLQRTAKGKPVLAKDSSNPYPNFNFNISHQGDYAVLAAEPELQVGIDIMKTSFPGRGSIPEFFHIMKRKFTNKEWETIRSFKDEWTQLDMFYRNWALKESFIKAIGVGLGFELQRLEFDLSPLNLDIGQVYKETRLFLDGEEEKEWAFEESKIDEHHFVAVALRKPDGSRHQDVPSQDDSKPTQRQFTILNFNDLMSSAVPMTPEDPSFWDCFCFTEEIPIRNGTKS

Escherichia coli [4] = experiment: Antibacterial activity against wild type Escherichia coli BW25113 assessed as growth inhibition at 1.8 to 250 ug/mL after 16 to 20 hrs by broth dilution method in presence of AcrAB-TolC inhibitor phenylarginine-beta-napthamide; format: functional
In short: (§2)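 E. coli BW25113 (wild type) and JW0451 (ΔacrB) tested by broth dilution in cation-adjusted Mueller Hinton II, ~1×10^3 cfu, 16–20 h. Growth shown with resazurin. Checkerboard combination with the efflux inhibitor PAβN in the wild type.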

Mus musculus = experiment: Toxicity in CD-1 mouse at 30 mg/kg, ip measured over 24 hrs; format: organism-based; set-up: dose 30 mg/kg, route intraperitoneal; settings: in vivo
In short: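 Male CD1 mice, 6–8 weeks old, given 30 mg/kg ip in 5% DMSO/10% Solutol/water. Clinical observations recorded over 24 h.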

[5] = Mean residence time required for 63.2% elimination of drug in CD-1 mouse at 3 mg/kg, iv; format: ADME, organism-based; set-up: dose 3 mg/kg, route intravenous; settings: in vivo; in short: as §1
Liver microsome = experiment: Half life in rat liver microsomes in presence of NADPH; format: ADME
In short: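 Liver microsomes from mouse or rat incubated with compound in the presence of NADPH. Mouse assay done at Pharmaron.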

Pseudomonas aeruginosa = experiment: Antibacterial activity against Pseudomonas aeruginosa ATCC 9028 assessed as growth inhibition at 0.8 to 100 ug/mL after 16 to 20 hrs by resazurin dye-based assay; format: functional, organism-based
In short: (§3)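 Broth microdilution. Test article from 1 μL DMSO in 50 μL cation-adjusted Mueller Hinton II (bacteria) or RPMI 1640 (fungi), plus ~1×10^3 cfu inoculum in the same medium. Incubated 16–20 h at 30–37 °C (48 h for fungi). MIC scored visually as the first well without growth; resazurin added for imaging.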

[6] = Inhibition of Bacillus subtilis Sfp-PPTase using rhodamine-CoA/BHQ-2-YbbR as substrate preincubated for 15 mins followed by substrate addition by HTS assay
Escherichia coli [7] = experiment: Antibacterial activity against Escherichia coli K-12 assessed as growth inhibition at 0.8 to 100 ug/mL after 16 to 20 hrs by resazurin dye-based assay; format: functional, organism-based; in short: as §3
[8] = Inhibition of Bacillus subtilis AcpS-PPTase using rhodamine-CoA/BHQ-2-YbbR as substrate preincubated for 15 mins followed by substrate addition by HTS assay
In short: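 AcpS-PPTase at 100 nM final in 50 mM HEPES-Na pH 7.6, 10 mM MgCl2, 0.01% Nonidet P-40, 0.01% BSA; compound preincubated 15 min at room temperature, then rhodamine-CoA (5 μM final) and BHQ-2-YbbR (12.5 μM final) added. Fluorescence read (525 ex/598 em) at start and after 60 min; difference gives rate.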

[9] = Half life in CD-1 mouse at 30 mg/kg, ip; format: ADME, organism-based; set-up: dose 30 mg/kg, route intraperitoneal; settings: in vivo
In short: (§4)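 Male CD1 mice, 6–8 weeks old. Dosed iv at 3 mg/kg or ip at 30 mg/kg as a solution in 5% DMSO/10% Solutol in water. Plasma sampled in triplicate at eight time points over 24 h.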

Staphylococcus aureus = experiment: Antibacterial activity against Staphylococcus aureus isolated from kidney of 30 mg/kg, ip compound-treated Swiss Webster mouse septicemia model assessed as growth inhibition; format: functional, organism-based; set-up: dose 30 mg/kg
In short: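 Bacteria harvested from the kidneys of septic mice treated with vehicle or compound, five isolates taken per crude sample. MICs measured in parallel with the parental USA500 strain.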

Candida albicans = experiment: Antifungal activity against fluconazole-sensitive Candida albicans ATCC 90028 assessed as growth inhibition at 0.8 to 100 ug/mL after 48 hrs by resazurin dye-based assay; format: functional, organism-based; in short: as §3
Escherichia coli [10] = experiment: Antibacterial activity against Escherichia coli JW0451 containing lesion in acrB locus assessed as growth inhibition at 12.5 ug/mL after 16 to 20 hrs by broth dilution method; format: functional, organism-based; in short: as §2
[11] = AUC (infinity) in CD-1 mouse at 3 mg/kg, iv; format: ADME, organism-based; set-up: time infinity, dose 3 mg/kg, route intravenous; settings: plasma; in short: as §4
Bacillus subtilis [12] = experiment: Antibacterial activity against Bacillus subtilis OKB105 assessed as inhibition of surfactin production at 0.53 ug/mL after 28 hrs by LC-MS analysis relative to vehicle-treated control; format: functional; settings: OKB105, 28 h
In short: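 B. subtilis OKB105 cultures grown with sublethal compound concentrations. Culture growth and surfactin titer measured periodically over 28 h; titer expressed relative to vehicle control.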

Bacillus subtilis [13] = experiment: Antibacterial activity against Bacillus subtilis OKB105 assessed as effect on doubling time in log phase at 0.53 to 1.1 ug/mL after 28 hrs; format: functional, organism-based
In short: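 B. subtilis OKB105 cultured with compound at 0.53 or 1.1 µg/mL against a vehicle control. Culture density and surfactin titer sampled periodically over 28 h.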

SMILES: COc1ccnc(NC(=S)N2CCN(c3ncc(C(F)(F)F)cc3Cl)CC2)c1
- IC50 (Bacillus subtilis [1]): 9.3 µM
- Vd [2]: 1.5 L/kg
- inhibition [3]: inactive
- growth inhibition (GI) (Escherichia coli [4]): Active
- Activity (Mus musculus): Non-toxic
- MRT [5]: 3.4 h
- t1/2 (Liver microsome): > 0.5 h
- growth inhibition (GI) (Pseudomonas aeruginosa): inactive
- IC50 [6]: 0.29 µM
- growth inhibition (GI) (Escherichia coli [7]): inactive
- IC50 [8]: 8.1 µM
- half-life [9]: 2 h
- growth inhibition (GI) (Staphylococcus aureus): Active
- growth inhibition (GI) (Candida albicans): inactive
- growth inhibition (GI) (Escherichia coli [10]): Active
- AUC(0-inf) [11]: 6980 ng·h/mL
- inhibition at 0.53 µg/mL (Bacillus subtilis [12]): 33%
- Activity (Bacillus subtilis [13]): inactive
